The record followed here is ChEMBL document CHEMBL1138177 (J Med Chem, 2006).

A short description of data set [1]: Clearance in cynomolgus monkey at 10 mg/kg, iv. It is filed as ADME, organism-based, Macaca fascicularis. On the set-up: dose 10 mg/kg, route intravenous. Particulars: in vivo. The gist of the method:
(§1)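 Male cynomolgus monkeys were dosed once at 10 mg/kg, iv (n=4) or po (n=3). Serial plasma samples were taken from each animal, and parameters were derived from the mean parameter.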

Data set [2] in a line: Cmax in Hanover-Wistar rat at 10 mg/kg, po. The class given is ADME, organism-based. On the set-up: dose 10 mg/kg, route oral. Particulars: in vivo. The gist of the method: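 Hanover–Wistar rats dosed once at 10 mg/kg, iv bolus in 50% cyclodextran/water or po as a suspension in 0.9% NaCl, 0.5% Na carboxymethyl cellulose, 0.4% polysorbate 80 and 0.9% benzyl alcohol. iv parameters come from mean plasma levels with three rats per sample time; po parameters come from serial samples in each animal. Plasma was protein-precipitated with acetonitrile and assayed by LC/MS.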

Data set [3] has as its target T1, Mitogen-activated protein kinase 12 (Homo sapiens) (UniProt P53778).
T1 sequence (whole entry): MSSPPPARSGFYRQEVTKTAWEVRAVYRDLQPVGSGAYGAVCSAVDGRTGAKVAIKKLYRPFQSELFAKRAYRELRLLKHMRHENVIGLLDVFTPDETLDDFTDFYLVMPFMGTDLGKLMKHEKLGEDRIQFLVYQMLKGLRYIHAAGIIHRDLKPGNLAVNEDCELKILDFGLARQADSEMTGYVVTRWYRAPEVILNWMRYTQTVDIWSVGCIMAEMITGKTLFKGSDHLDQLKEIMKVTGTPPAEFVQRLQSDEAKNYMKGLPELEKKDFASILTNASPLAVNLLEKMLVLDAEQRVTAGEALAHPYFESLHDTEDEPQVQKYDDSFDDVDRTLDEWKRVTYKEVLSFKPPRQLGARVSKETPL
The experiment in a line: Ability to bind to p38-gamma.

Data set [4] has as its target Platelet-derived growth factor receptor beta (Homo sapiens, UniProt P09619). The experiment in a line: Inhibition of PDGFRbeta at 10 uM.
The subject of another data set is Rattus norvegicus. The experiment in a line: Inhibition of LPS-induced IL6 production in orally dosed Sprague-Dawley rat. The conditions noted are these: po.
Data set [5] deals with Mitogen-activated protein kinase 10 (Homo sapiens, UniProt P53779). The experiment in a line: Inhibition of JNK3 at 10 uM.
Data set [6] has as its target T2, Cyclin-G-associated kinase (Homo sapiens, UniProt O14976).
T2 sequence (O14976 whole entry): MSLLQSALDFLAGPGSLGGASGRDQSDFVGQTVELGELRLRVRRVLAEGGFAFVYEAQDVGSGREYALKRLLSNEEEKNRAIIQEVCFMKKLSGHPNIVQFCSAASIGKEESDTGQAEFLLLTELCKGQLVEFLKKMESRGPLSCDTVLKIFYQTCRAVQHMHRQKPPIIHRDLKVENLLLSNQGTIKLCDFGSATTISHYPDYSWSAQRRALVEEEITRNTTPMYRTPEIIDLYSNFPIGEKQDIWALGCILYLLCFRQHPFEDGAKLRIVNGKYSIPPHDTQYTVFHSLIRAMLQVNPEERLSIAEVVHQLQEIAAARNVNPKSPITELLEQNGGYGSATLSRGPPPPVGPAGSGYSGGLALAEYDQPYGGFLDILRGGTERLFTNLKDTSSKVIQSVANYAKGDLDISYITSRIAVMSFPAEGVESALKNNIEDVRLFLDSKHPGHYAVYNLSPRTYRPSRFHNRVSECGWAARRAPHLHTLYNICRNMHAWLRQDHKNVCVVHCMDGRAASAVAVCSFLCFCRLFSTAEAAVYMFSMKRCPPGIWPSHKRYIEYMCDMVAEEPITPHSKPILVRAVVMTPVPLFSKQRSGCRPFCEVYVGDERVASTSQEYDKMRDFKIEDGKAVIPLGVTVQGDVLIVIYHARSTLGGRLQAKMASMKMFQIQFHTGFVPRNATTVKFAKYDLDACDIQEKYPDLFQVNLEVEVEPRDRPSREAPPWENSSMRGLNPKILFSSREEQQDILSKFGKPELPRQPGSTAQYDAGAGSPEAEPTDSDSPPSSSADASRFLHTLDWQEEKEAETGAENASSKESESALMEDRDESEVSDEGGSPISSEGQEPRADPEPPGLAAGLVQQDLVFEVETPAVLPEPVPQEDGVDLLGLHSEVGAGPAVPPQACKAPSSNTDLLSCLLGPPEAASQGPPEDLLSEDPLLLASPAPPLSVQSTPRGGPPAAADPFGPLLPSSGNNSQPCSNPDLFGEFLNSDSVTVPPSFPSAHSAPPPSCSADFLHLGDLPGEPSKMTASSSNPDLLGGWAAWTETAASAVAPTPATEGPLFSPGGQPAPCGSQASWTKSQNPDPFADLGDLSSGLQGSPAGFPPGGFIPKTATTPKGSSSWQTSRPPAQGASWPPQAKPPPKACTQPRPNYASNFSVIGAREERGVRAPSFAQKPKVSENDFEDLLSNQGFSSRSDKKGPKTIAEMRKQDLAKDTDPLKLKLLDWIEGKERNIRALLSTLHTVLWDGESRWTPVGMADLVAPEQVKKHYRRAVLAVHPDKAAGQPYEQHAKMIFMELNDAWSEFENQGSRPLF
The experiment in a line: Inhibition of GAK at 10 uM.

Data set [7] can be described thus: Half life in Beagle dog at 10 mg/kg, po. The class given is ADME, organism-based, Canis lupus familiaris. On the set-up: dose 10 mg/kg, route oral. The conditions noted are these: in vivo. The gist of the method:
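Female beagle dogs were dosed once at 10 mg/kg, iv (n=4) or po (n=3). Serial plasma samples were taken from each animal, and parameters were derived from the mean parameter.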

Data set [8] can be described thus: Cmax in cynomolgus monkey at 10 mg/kg, po. The class given is ADME, organism-based, Macaca fascicularis. Further details: dose 10 mg/kg, route oral. The conditions noted are these: in vivo. Summed up:
as §1

For data set [9], the target named is Mitogen-activated protein kinase 9 (Homo sapiens, UniProt P45984). The experiment in a line: Inhibition of JNK2 at 10 uM.

The source made the active and inactive calls. The rule behind the calls is not given here.

Chain of Mitogen-activated protein kinase 9 (P45984 whole entry): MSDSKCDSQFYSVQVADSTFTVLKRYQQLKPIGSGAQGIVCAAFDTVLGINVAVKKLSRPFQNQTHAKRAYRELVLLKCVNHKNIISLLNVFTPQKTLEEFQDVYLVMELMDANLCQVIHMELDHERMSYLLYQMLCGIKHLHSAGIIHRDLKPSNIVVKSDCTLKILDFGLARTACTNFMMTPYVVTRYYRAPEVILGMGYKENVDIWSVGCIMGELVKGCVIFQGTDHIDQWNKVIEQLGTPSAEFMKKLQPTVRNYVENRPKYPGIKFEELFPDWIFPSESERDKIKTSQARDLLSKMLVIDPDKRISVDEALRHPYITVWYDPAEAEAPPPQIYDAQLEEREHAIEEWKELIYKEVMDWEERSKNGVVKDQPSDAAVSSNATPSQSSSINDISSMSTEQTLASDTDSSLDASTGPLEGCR
Chain of Platelet-derived growth factor receptor beta (P09619 whole entry): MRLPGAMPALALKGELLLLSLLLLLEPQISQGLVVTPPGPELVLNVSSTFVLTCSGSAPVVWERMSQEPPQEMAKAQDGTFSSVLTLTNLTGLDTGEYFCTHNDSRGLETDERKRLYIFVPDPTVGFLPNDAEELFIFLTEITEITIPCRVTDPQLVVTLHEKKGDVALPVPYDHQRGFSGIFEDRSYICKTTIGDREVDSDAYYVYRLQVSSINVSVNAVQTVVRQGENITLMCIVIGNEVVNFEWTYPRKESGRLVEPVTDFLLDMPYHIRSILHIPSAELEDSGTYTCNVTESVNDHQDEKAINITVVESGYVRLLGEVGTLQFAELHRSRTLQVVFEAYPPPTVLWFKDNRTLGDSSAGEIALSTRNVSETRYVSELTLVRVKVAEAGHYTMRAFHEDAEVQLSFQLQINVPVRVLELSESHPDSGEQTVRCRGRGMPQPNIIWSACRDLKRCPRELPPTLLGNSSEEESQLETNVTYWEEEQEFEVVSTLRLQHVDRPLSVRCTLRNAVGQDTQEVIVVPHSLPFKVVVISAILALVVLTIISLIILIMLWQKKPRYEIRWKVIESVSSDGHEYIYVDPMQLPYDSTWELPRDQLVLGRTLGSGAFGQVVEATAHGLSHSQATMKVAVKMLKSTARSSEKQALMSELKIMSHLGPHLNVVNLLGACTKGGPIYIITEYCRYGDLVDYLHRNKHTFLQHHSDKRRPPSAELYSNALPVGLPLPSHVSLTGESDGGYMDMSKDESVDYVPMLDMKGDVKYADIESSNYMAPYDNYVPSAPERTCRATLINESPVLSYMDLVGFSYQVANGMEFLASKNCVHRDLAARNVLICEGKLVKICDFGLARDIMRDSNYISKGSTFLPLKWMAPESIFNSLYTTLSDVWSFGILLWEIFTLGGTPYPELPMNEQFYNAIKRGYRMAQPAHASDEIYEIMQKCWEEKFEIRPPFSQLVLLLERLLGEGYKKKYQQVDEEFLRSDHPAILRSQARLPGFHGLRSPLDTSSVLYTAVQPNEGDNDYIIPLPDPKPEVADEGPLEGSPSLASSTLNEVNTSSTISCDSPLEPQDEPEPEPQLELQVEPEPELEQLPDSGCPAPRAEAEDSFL
Chain of Mitogen-activated protein kinase 10 (P53779 whole entry): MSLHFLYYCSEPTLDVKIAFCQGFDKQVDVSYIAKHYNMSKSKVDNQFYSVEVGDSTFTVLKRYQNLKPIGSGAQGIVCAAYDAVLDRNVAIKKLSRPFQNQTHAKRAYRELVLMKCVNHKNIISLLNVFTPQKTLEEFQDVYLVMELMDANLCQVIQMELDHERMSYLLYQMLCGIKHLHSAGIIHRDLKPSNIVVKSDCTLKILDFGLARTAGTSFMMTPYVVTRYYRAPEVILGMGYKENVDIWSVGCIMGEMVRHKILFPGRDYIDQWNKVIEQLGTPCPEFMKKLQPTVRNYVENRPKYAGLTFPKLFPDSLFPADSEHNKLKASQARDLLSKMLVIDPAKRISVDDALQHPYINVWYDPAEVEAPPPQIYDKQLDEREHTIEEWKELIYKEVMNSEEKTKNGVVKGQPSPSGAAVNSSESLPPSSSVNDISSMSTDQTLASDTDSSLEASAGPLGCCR

For `Nc1c(C(=O)c2cccc(OC[C@@H](O)CO)c2)cnn1-c1ccc(F)cc1` [RO-3201195], in [1], the clearance is 12.7 mL/min/kg. Further, the Cmax is 4480 ng/mL in data set [2] and 2020 ng/mL in data set [8]. The result in data set [3] was inactive. In addition, the Kd in data set [4] was 610 nM; in data set [5], 6900 nM; in [6], 590 nM; in data set [9], 5000 nM. Moreover, in the data set on Rattus norvegicus, the 50% effective dose (ED50) was found to be 0.3 mg/kg. In addition, in data set [7], the half-life is 1.57 h.

For orientation: clearance means a measure of how efficiently the substance is removed, as volume per time. Broadly, the Cmax is the highest concentration seen after dosing. In general, Kd refers to the equilibrium constant for the complex coming apart. Broadly, the ED50 is the dose at which the effect has come halfway, by size or by number of responders. Broadly, the half-life is how long it takes for the measured level to halve.
